We go through 2 compounds from ChEMBL document CHEMBL1123708, “Resolved cis- and trans-2-amino-5-methoxy-1-methyltetralins: central dopamine receptor agonists and antagonists” (1987).

The structures appear in SMILES notation. The source made the active and inactive calls. The calls are words filed in the database; no cut-off is given here.

For assay [1], the system named is Rattus norvegicus. As to the kind of experiment: In vivo DOPA accumulation in reserpine pretreated rat limbic system by subcutaneous administration. Type of assay: functional. The following applies: sc. The procedure, abridged:
(§1)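 Rats received reserpine (5 mg/kg sc) 18 h, test drug sc 60 min and NSD 1015 (100 mg/kg ip) 30 min before death, with saline controls. Limbic or striatal DOPA was measured. Dose for half-maximal decrease was estimated from 4-7-dose curves (n = 3-5), minimal level as % of control.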

The subject of assay [2] is Rattus norvegicus. Briefly: In vivo DOPA accumulation in reserpine pretreated rat striatum system by subcutaneous administration. Format: functional. The following applies: sc. The procedure, abridged: as §1
The test system of assay [3] is Rattus norvegicus. Briefly: Locomotory activity was determined in reserpine pretreated rats at a dose of 3.2 umol/kg by subcutaneous administration. Value is the accumulation counts/30 min. Format: functional. The procedure, abridged:
(§2)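 Rats were given reserpine 5 mg/kg sc 18 h beforehand, then test drug sc immediately before the activity session. Motor activity was recorded by photocells in motility meters as accumulated counts over 30 min, mean ± SEM, n = 3-4. Gross behaviour was watched for signs of stimulation. Reserpine-only controls were included.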

For assay [4], the system named is Rattus norvegicus. As to the kind of experiment: Locomotory activity was determined in non pretreated rats at a dose of 0.32 umol/kg by subcutaneous administration. Type of assay: functional. The procedure, abridged:
(§3)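 Untreated rats received test drug sc 5 min before a 30-min session in photocell motility meters, with accumulated counts recorded. Activity is expressed as percent of saline controls, mean ± SEM, n = 3-5. Gross behaviour was observed through a semitransparent mirror. Differences from saline controls were assessed by Student's t test.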

Assay [5] has as its system Rattus norvegicus. As to the kind of experiment: Locomotory activity was determined in non pretreated rats at a dose of 3.2 umol/kg by subcutaneous administration. Type of assay: functional. The procedure, abridged:
as §3

Assay [6] relates to Rattus norvegicus. Briefly: Change in rectal temperature induced by DiPr-5,6-ADTN at a dose of 22 umol/kg of compound by subcutaneous administration. Type of assay: functional. Summed up: (§4)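 Rats received DiPr-5,6-ADTN (0.25 μmol/kg sc) 100 min and test compound sc 40 min before death. Rectal temperature change (°C) was recorded between 60 and 100 min after DiPr-5,6-ADTN. Values are mean ± SEM, n = 4, with Student's t test vs DiPr-5,6-ADTN alone.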

The test system of assay [7] is Rattus norvegicus. Briefly: Change in rectal temperature induced by DiPr-5,6-ADTN at a dose of 45 umol/kg of compound by subcutaneous administration. Type of assay: functional. Summed up: as §4
For assay [8], the system named is Rattus norvegicus. Briefly: In vivo DOPA accumulation in non pretreated rat limbic system by subcutaneous administration; I denotes inactive. Format: functional, organism-based. The procedure, abridged:
(§5)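 Rats without pretreatment received test drug sc 65 min and NSD 1015 (100 mg/kg ip) 30 min before death, with saline controls. DOPA was measured in limbic or striatal tissue. Dose for half-maximal change was estimated from 4-5-dose curves (n = 3-5), maximal level as % of control.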

The subject of assay [9] is Rattus norvegicus. As to the kind of experiment: In vivo DOPA accumulation in non pretreated rat striatum system by subcutaneous administration; I denotes inactive. Format: functional, organism-based. Summed up: as §5
The test system of assay [10] is Rattus norvegicus. Briefly: Locomotory activity was determined in non pretreated rats at a dose of 52 umol/kg by subcutaneous administration; I denotes inactive. Type of assay: functional. Summed up: as §3
Assay [11] concerns Rattus norvegicus. As to the kind of experiment: Locomotory activity was determined in reserpine pretreated rats at a dose of 204 umol/kg by subcutaneous administration. Value is the accumulation counts/30 min. Type of assay: functional. The procedure, abridged: as §2
Assay [12] deals with Rattus norvegicus. As to the kind of experiment: Locomotory activity was determined in non pretreated rats at a dose of 3.2 umol/kg by subcutaneous administration; I denotes inactive. Type of assay: functional, organism-based. The procedure, abridged: as §3
In assay [13] the target is T1, Dopamine receptor (Rattus norvegicus) (UniProt P25115+P19020+P30729+P18901+P61169). The following applies: 22 uM.
Assay [14] addresses T1, Dopamine receptor (Rattus norvegicus). The following applies: 45 uM.

Usually ED50 stands for the midpoint of the dose-response relation. `CN1CCc2cccc3c2[C@H]1Cc1ccc(O)c(O)c1-3` [APOMORPHINE]: the median effective dose (ED50) is 0.041 µmol/kg in the assay with Rattus norvegicus [1] and 0.044 µmol/kg with Rattus norvegicus [2]. In addition, the Activity in the assay with Rattus norvegicus [3] worked out at 366 counts/30 min; in the assay on Rattus norvegicus [4], 52%; in the assay with Rattus norvegicus [5] it was 277%.

Consider `CCCN(CCC)[C@H]1CCc2c(OC)cccc2[C@H]1C`, for which the Body temp change in the assay with Rattus norvegicus [6] was found to be 0.12 °C; with Rattus norvegicus [7] it was 0.5 °C. Further, the ED50 result with Rattus norvegicus [8] and in the assay with Rattus norvegicus [9] was “inactive” each time. Moreover, the ED50 in the assay on Rattus norvegicus [1] is 5.5 µmol/kg; with Rattus norvegicus [2], 5.8 µmol/kg. The result in the assay on Rattus norvegicus [10] and in the assay on Rattus norvegicus [12] was inactive. Also, the Activity with Rattus norvegicus [11] is 8 counts/30 min. Also, the Binding in [13] amounted to 106%; in assay [14], 94%.
